A selection: hits, their analogues and other compounds. The true share with any hit is near 3.5%.
Apaf-1 inh: inhibitors of human Apaf-1 apoptosome, primary screen, biochemical, DEVD-Rh110 fluorescence, uHTS; hit rate 0.71% among 330,000; AID 489030, 2010; reconstituted apoptosome caspase-3 activity; inhibition, % at 20 µM; Apoptotic protease-activating factor 1 (Homo sapiens), O14727; active = inhibition of at least 40% at 20 µM
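System: Apoptosome proteins | Medium: Hepes pH 7.5 with detergent and BSA | Also added: Cytochrome c trigger plus (Z-DEVD)2-Rh110 caspase-3 substrate | Incubation: 30 min compound preincubation, 50 min activation, room temperature | Detection: Rhodamine 110 fluorescence at Ex 480/Em 540 nm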
PAFAH1B3 inh: PAFAH1B3 enzyme inhibitors, primary screen, biochemical, fluorescence polarization, human; hit rate 0.28% among 340,000; inhibition, % at 3.39 µM; recombinant PAFAH1B3, FP-rhodamine probe;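 active = inhibition above the screen-wide average of all tested compounds plus 3 SD, cut at about 25% in these data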
Target sequence (Q15102 whole entry, looked up): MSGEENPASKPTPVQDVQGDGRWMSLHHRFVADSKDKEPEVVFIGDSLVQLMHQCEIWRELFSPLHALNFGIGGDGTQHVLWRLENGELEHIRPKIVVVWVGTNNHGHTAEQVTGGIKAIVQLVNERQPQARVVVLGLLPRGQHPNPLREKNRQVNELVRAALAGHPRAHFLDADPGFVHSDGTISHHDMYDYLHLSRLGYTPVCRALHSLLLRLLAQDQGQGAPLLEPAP
PREPL inh: PREPL enzyme inhibitors, primary screen, biochemical, fluorescence polarization; inhibition, % at 5.96 µM; recombinant PREPL, fluorescence polarization activity-based probe; hit rate 0.68% among 320,000; AID 2751, 2010; Prolyl endopeptidase-like (Homo sapiens), Q4J6C6; in the data active = inhibition above about 43%
pPAFAH FP inh: pPAFAH enzyme inhibitors, primary screen, biochemical, fluorescence polarization, human | hit rate 1.5% among 330,000 | Platelet-activating factor acetylhydrolase (Homo sapiens), Q13093 | inhibition, % at 3.39 µM | AID 463082, 2010 | recombinant pPAFAH, FP-rhodamine probe fluorescence polarization;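 active = inhibition above the mean inhibition across the screen plus 3 SD, cut at about 25% in these data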;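 also: inhibitors block binding of the rhodamine activity-based probe so polarization drops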
PAFAH2 inh: PAFAH2 enzyme inhibitors, primary screen, biochemical, fluorescence polarization, human; inhibition, % at 3.39 µM; recombinant PAFAH2, FP-rhodamine activity probe; Platelet-activating factor acetylhydrolase 2, cytoplasmic (Homo sapiens), Q99487; hit rate 0.99% among 340,000;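 active = inhibition above the mean over all tested compounds plus 3 SD, cut at about 30% in these data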;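 also: inhibitors block probe labeling of enzyme so polarization drops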
PAFAH1B2 inh: PAFAH1B2 enzyme inhibitors, primary screen, biochemical, fluorescence polarization, human. inhibition, % at 3.39 µM. AID 492953, 2010. Platelet-activating factor acetylhydrolase IB subunit alpha2 (Homo sapiens), P68402. hit rate 1.2% among 340,000. recombinant PAFAH1B2, FP-rhodamine activity probe;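 active = inhibition above the mean of all tested compounds plus 3 SD, cut at about 24% in these data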
Target sequence (P68402 whole entry, looked up): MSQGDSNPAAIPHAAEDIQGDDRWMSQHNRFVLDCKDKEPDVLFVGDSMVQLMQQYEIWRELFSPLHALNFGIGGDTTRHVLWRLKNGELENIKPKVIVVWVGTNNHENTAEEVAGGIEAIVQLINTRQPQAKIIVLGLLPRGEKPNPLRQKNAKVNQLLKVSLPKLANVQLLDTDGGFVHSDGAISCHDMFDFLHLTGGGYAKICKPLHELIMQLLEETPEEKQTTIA
PAFAH2 confirm: PAFAH2 enzyme inhibitors, confirmation, biochemical, fluorescence polarization, human | shares compounds with PAFAH2 inh | recombinant PAFAH2, FP-rhodamine activity probe | inhibition, % at 3.39 µM | hit rate 65% among 2,300 | AID 493030, 2011;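 active = mean inhibition over three repeats above a set limit taken from the earlier primary screen, cut at about 30% in these data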;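 also: inhibitor blocks binding of rhodamine activity probe so polarization falls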
Numbers stand for hits; i = inactive; nt = not tested or not shown.

SMILES | Apaf-1 inh | PAFAH1B3 inh | PREPL inh | pPAFAH FP inh | PAFAH2 inh | PAFAH1B2 inh | PAFAH2 confirm
CCCCN(CC)S(=O)(=O)c1ccc2c(c1)n(C)c(=O)c(=O)n2C | i | i | i | i | i | i | nt
N=C1/C(=C/c2ccc(Br)o2)C(=O)N=C2SC(CC(=O)N3CCCC3)=NN12 | i | i | i | i | 31 | i | i
Cc1ccc(C(=O)OCC(=O)c2ccc(Cl)s2)s1 | i | i | i | i | 74 | i | 66
CC(=O)Nc1ccc(C(=O)OCC(=O)Nc2ccccc2F)cc1 | i | i | i | i | 69 | i | 70
CCOC(=O)c1sc(N2C(=O)C(O)=C(C(=O)c3ccco3)C2c2cccc([N+](=O)[O-])c2)nc1C (centres undefined) | nt | i | i | i | 42 | i | 30
Cc1ccc(CCC(=O)Nc2ccc(N(C)C)cc2)o1 | i | i | i | i | i | i | nt
C/C(=N\NC(=S)NC(C)C)c1ccco1 | i | i | i | i | i | i | nt
CC(NC(=O)COC(=O)CC(c1ccccc1)c1ccccc1)c1ccccc1 (centres undefined) | i | i | i | i | 59 | i | 47
COc1cc(OC)c(OC)cc1/C=C1\Oc2cc(OS(C)(=O)=O)ccc2C1=O | i | i | i | i | i | i | nt
CCOC(=O)Cc1c(C)nc2c(-c3cccc(Br)c3)c[nH]n2c1=O | i | i | i | i | 33 | i | i
Cc1cc2c(=O)oc(-c3ccccc3Br)nc2s1 | nt | i | nt | nt | 69 | i | 52
CC1(C)SC2c3ccccc3C(=O)N2[C@@H]1C(=O)NC1CC1 (some centres undefined) | i | i | i | i | i | i | nt
Cc1noc(C)c1COc1ccc(C(=O)OCC(=O)NC2CCCCC2C)cc1 (centres undefined) | i | i | i | i | 77 | i | 82
COc1ccc(C(=O)NC2CCN(Cc3ccccc3)C2)cc1S(=O)(=O)N1CCOCC1 (centres undefined) | i | i | i | i | i | i | nt
Cc1ccc(NC(=O)COC(=O)c2ccc(Cl)cc2)cc1S(=O)(=O)N(C)C | i | i | i | i | 61 | i | 56
Cc1cccc(NC(=O)COC(=O)c2ccc3nc(C)c(C)nc3c2)c1 | i | i | i | i | 71 | i | 49
CC(=O)c1cc(CN2C(=O)CCC2=O)cs1 | i | i | i | i | i | i | nt
Cc1nn(Cc2ccccc2)c(Cl)c1/C=C/C(=O)OCC(=O)NC(C)C(C)C (centres undefined) | i | i | i | i | 67 | i | 64
O=C(Cc1ccc2c(c1)OCCO2)c1c(O)cc(O)cc1O | i | i | i | i | i | i | nt
CC(NC(=O)COC(=O)c1ccccc1F)C1CC2CCC1C2 (centres undefined) | i | i | i | i | 76 | i | 63
Cc1c(N(C(=O)c2ccccn2)C2(C(=O)NC3CCCCC3)CCCCC2)c(=O)n(-c2ccccc2)n1C | i | i | i | i | i | i | nt
COc1ccc(NC2CC(=O)N(c3ccccc3)C2=O)cc1 (centres undefined) | i | i | i | i | 41 | i | i
CCN(CC)CCC(c1ccc(N(C)C)cc1)c1c(OC)cc(OC)c2ccc(=O)oc12 (centres undefined) | i | i | i | i | i | i | nt
Cc1cccc(Nc2ncnc3onc(-c4cccc(Cl)c4)c23)c1C | i | i | i | i | i | i | nt
Cc1ccc(/C=C2\Oc3c(ccc(O)c3CN3CCN(CCO)CC3)C2=O)cc1 | i | i | i | i | i | i | nt
SMILES | Apaf-1 inh | PAFAH1B3 inh | PREPL inh | pPAFAH FP inh | PAFAH2 inh | PAFAH1B2 inh | PAFAH2 confirm
CCOc1cc(C(=O)OCC(=O)Nc2ncc(Cl)c(C)c2Cl)ccc1OCC(=O)N1CCOCC1 | i | i | i | i | 55 | i | 54
N#Cc1c(N)n(CCNC(=O)c2ccccc2)c2nc3ccccc3nc12 | i | i | i | i | i | i | nt
O=C(O/N=C/C1=C(Cl)c2ccccc2CC1)c1ccc(F)cc1 | i | i | i | i | 35 | i | 40
O=C(COC(=O)c1ccc([N+](=O)[O-])cc1)NC1CCCC1 | i | i | i | i | i | i | nt
Cc1nn(C2CCS(=O)(=O)C2)c(Cl)c1/C=C/C(=O)OCC(=O)Nc1ccc2c(c1)OCO2 (centres undefined) | i | i | i | i | 83 | i | 80
CCOC(=O)c1ccccc1NC(=O)COC(=O)c1ccc(OCC(=O)N2CCOCC2)c(OCC)c1 | nt | i | nt | nt | 35 | i | i
CCN(CC)c1ccc(/C=N/n2c(-c3ccccc3Br)n[nH]c2=S)cc1 | i | i | i | i | 31 | i | i
Cn1c2ccccc2n2c(=O)c(Cl)c(-c3ccccc3)c(C#N)c12 | i | i | i | i | 39 | i | i
Cc1ccc(C(=O)OCC(=O)Nc2cccc(S(=O)(=O)N3CCCCC3)c2)o1 | i | i | i | i | 42 | i | i
Cc1ccnc(NC(=O)c2ccc(S(=O)(=O)N3CCCC3)cc2)c1 | i | i | i | i | i | i | nt
CC(C)(C)CN1CCNC[C@H]1Cc1cccc2ccccc12 | i | i | i | i | i | i | nt
COC(=O)c1c(NC(=O)c2ccccc2)sc2c1CC(C)(C)NC2(C)C | i | i | i | i | i | i | nt
CC(=O)N1CCN(S(=O)(=O)c2cccc(C(=O)OCC(=O)Nc3c(Cl)cccc3C(F)(F)F)c2)CC1 | nt | i | nt | nt | 44 | i | 32
CCCN1/C(=C(\C#N)C2=NS(=O)(=O)c3ccccc32)N(C)c2ccccc21 | nt | i | nt | nt | i | i | nt
Cc1ccc(N=Nc2c(O)ccc3n[nH]nc23)cc1 | nt | i | nt | nt | 30 | i | i
COc1cc(/C=C/C(=O)OCC(=O)Nc2ccc3c(c2)OCCO3)ccc1O | i | i | i | i | 75 | i | 80
CC(=O)N1CCN(S(=O)(=O)c2cccc(C(=O)OCC(=O)NC(=O)c3cccn3C)c2)CC1 | i | i | i | i | 35 | i | 32
Cc1cc(NC(=O)COC(=O)c2cc3c(s2)CCC(C)C3)no1 (centres undefined) | i | i | i | i | 30 | i | i
O=C(COC(=O)c1ccc(F)cc1)NCC1CCCCC1 | i | i | i | i | 77 | i | 60
Cc1ccc(NC(=O)COC(=O)c2ccc(CN3CCCC3=O)cc2)cc1C | i | i | nt | nt | 92 | i | 85
CC(C)(CCl)C(=O)Nc1ccnc(-c2ccncc2)n1 | i | i | i | i | i | i | nt

Screening data from PubChem BioAssay.
